# Data reported in ChEMBL document CHEMBL4251545, “Design and synthesis of cenocladamide analogues and their evaluation against breast cancer cell lines” (Medchemcomm, 2017).
# Active and inactive are the calls of the source. No cut-off for these calls is given here.
# Columns and labels:
# [1] = tested on: MDA-MB-231; assay: Antiproliferative activity against human MDA-MB-231 cells at 20 uM after 3 days by DAPI staining-based fluorescence microscopic method relative to control; type: functional
# Summary of the method: (§1)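 Controls were 0.5% DMSO (negative) and 1 μM doxorubicin (positive). Cells were fixed in 3.7% formaldehyde, stained with 0.4 μg mL–1 DAPI, and nuclei counted by automated fluorescence microscopy. Proliferation % and cell-loss % were calculated against a 24 h cell count and the DMSO 72 h count.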
# [2] = tested on: MDA-MB-231; assay: Induction of nuclear morphological changes in human MDA-MB-231 cells assessed as nuclear fragmentation by Hoechst 33342 staining-based fluorescence microscopic method; type: functional, cell-based
# Summary of the method: (§2)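 Stained 60 min with 1 μg mL–1 Hoechst 33342 and 300 nM MitoTracker Deep Red in RPMI/10% FBS, then imaged by automated fluorescence microscopy. Mitochondrial mass taken as mean cytoplasmic MitoTracker intensity. Nuclear fragmentation index from an apoptosis image-analysis module.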
# [3] = tested on: MDA-MB-231; assay: Cytotoxicity against human MDA-MB-231 cells by MitoTracker Deep Red staining-based fluorescence microscopic method; type: functional, cell-based; summary of the method: as §2
# [4] = tested on: MDA-MB-231; assay: Induction of reactive oxygen species generation in human MDA-MB-231 cells at 20 uM after 24 hrs by H2DCFDA dye-based fluorescence microscopic method; type: functional, cell-based
# Summary of the method: (§3)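 MDA-MB-231 cells were exposed for 3 or 24 h, with or without 3 mM N-acetyl-L-cysteine. Intracellular ROS was probed with 10 μM H2DCFDA for 30 min at 37 °C. After a PBS wash, fluorescence intensity was quantified by automated fluorescence microscopy. Cells were grown at 37 °C, 5% CO2.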
# [5] = tested on: MDA-MB-231; assay: Induction of reactive oxygen species generation in human MDA-MB-231 cells at 6 uM after 24 hrs by H2DCFDA dye-based fluorescence microscopic method; type: functional, cell-based; details: 20 uM, in the assay text read “at 20 uM” for “at 6 uM”; summary of the method: as §3
# [6] = tested on: MDA-MB-231; assay: Induction of reactive oxygen species generation in human MDA-MB-231 cells at 6 uM after 3 hrs in presence of N-acetyl-L-cysteine by H2DCFDA dye-based fluorescence microscopic method; type: functional, cell-based; details: 20 uM, in the assay text read “at 20 uM” for “at 6 uM”; summary of the method: as §3
# [7] = tested on: MDA-MB-231; assay: Cytotoxicity against human MDA-MB-231 cells at 20 uM after 3 days by DAPI staining-based fluorescence microscopic method relative to control; type: functional
# [8] = tested on: MDA-MB-231; assay: Antiproliferative activity against human MDA-MB-231 cells after 3 days by DAPI staining-based fluorescence microscopic method; type: functional, cell-based; details: MDA-MB-231, 72 h
# Summary of the method: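 Fixed in 3.7% formaldehyde, nuclei stained with 0.4 μg mL–1 DAPI, counted by automated fluorescence microscopy. Proliferation normalised to 0.5% DMSO and to 24 h cell count; IC50 from dose response.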
# [9] = tested on: SK-BR-3; assay: Cytotoxicity against human SKBR3 cells at 20 uM after 3 days by DAPI staining-based fluorescence microscopic method relative to control; type: functional
# [10] = tested on: Hs-578T; assay: Cytotoxicity against human Hs 578T cells at 20 uM after 3 days by DAPI staining-based fluorescence microscopic method relative to control; type: functional
# [11] = tested on: HCC38; assay: Cytotoxicity against human HCC38 cells at 20 uM after 3 days by DAPI staining-based fluorescence microscopic method relative to control; type: functional
# [12] = tested on: MDA-MB-468; assay: Cytotoxicity against human MDA-MB-468 cells at 20 uM after 3 days by DAPI staining-based fluorescence microscopic method relative to control; type: functional
# [13] = tested on: BT-549; assay: Cytotoxicity against human BT549 cells at 20 uM after 3 days by DAPI staining-based fluorescence microscopic method relative to control; type: functional
# [14] = tested on: T47D; assay: Cytotoxicity against human T47D cells at 20 uM after 3 days by DAPI staining-based fluorescence microscopic method relative to control; type: functional
# [15] = tested on: MCF7; assay: Cytotoxicity against human MCF7 cells at 20 uM after 3 days by DAPI staining-based fluorescence microscopic method relative to control; type: functional
# [16] = tested on: MDA-MB-231; assay: Induction of necrosis in human MDA-MB-231 cells at 40 uM after 24 hrs by acridine orange/ethidium bromide staining-based flow cytometric method; type: functional, cell-based
# [17] = tested on: MDA-MB-231; assay: Cell cycle arrest in human MDA-MB-231 cells assessed as accumulation at S phase at 25 uM after 72 hrs by EdU incorporation-based fluorescence microscopic method; type: functional
# Summary of the method: (§4)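 Cells exposed 72 h to 0.2–25 μM, then pulsed 30 min with 30 μM EdU. Fixed in 3.7% paraformaldehyde, permeabilised with 0.1% Triton X100. EdU click-labelled with AF488. Blocked in 3% BSA, then anti-pHH3 (S10) 1:250 and AF647 secondary with Hoechst. S and M phases scored by automated imaging cell-cycle module.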
# [18] = tested on: MDA-MB-231; assay: Cell cycle arrest in human MDA-MB-231 cells assessed as accumulation at M phase at 25 uM after 72 hrs by pHH3 detection-based fluorescence microscopic method; type: functional; summary of the method: as §4
# [19] = tested on: MDA-MB-231; assay: Induction of reactive oxygen species generation in human MDA-MB-231 cells at 6 uM after 3 hrs by H2DCFDA dye-based fluorescence microscopic method relative to control; type: functional
# Summary of the method: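 Exposed 3 or 24 h to 6 μM, with or without 3 mM N-acetyl-L-cysteine. Cells then loaded with 10 μM H2DCFDA for 30 min at 37 °C, washed with PBS, and fluorescence intensity read by automated fluorescence microscopy.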
# [20] = tested on: Hs-578T; assay: Cytotoxicity against human Hs 578T cells at 0.5 uM after 3 days by DAPI staining-based fluorescence microscopic method relative to control; type: functional; details: in the assay text read “at 1 uM” for “at 0.5 uM”; summary of the method: as §1
# [21] = tested on: HCC38; assay: Cytotoxicity against human HCC38 cells at 0.5 uM after 3 days by DAPI staining-based fluorescence microscopic method relative to control; type: functional; details: in the assay text read “at 1 uM” for “at 0.5 uM”; summary of the method: as §1
# [22] = tested on: MDA-MB-468; assay: Cytotoxicity against human MDA-MB-468 cells at 0.5 uM after 3 days by DAPI staining-based fluorescence microscopic method relative to control; type: functional; details: in the assay text read “at 1 uM” for “at 0.5 uM”; summary of the method: as §1
# [23] = tested on: BT-549; assay: Cytotoxicity against human BT549 cells at 0.5 uM after 3 days by DAPI staining-based fluorescence microscopic method relative to control; type: functional; details: in the assay text read “at 1 uM” for “at 0.5 uM”; summary of the method: as §1
# [24] = tested on: T47D; assay: Cytotoxicity against human T47D cells at 0.5 uM after 3 days by DAPI staining-based fluorescence microscopic method relative to control; type: functional; details: in the assay text read “at 1 uM” for “at 0.5 uM”; summary of the method: as §1
# [25] = tested on: MCF7; assay: Cytotoxicity against human MCF7 cells at 0.5 uM after 3 days by DAPI staining-based fluorescence microscopic method relative to control; type: functional; details: in the assay text read “at 1 uM” for “at 0.5 uM”; summary of the method: as §1
# [26] = tested on: HMEC; assay: Cytotoxicity against immortalized HMEC at 0.5 uM after 3 days by DAPI staining-based fluorescence microscopic method relative to control; type: cell-based; details: human, 72 h, 1 µM, in the assay text read “at 1 uM” for “at 0.5 uM”; summary of the method: as §1
# [27] = tested on: MDA-MB-231; assay: Cytotoxicity against human MDA-MB-231 cells at 0.5 uM after 3 days by DAPI staining-based fluorescence microscopic method relative to control; type: functional; details: in the assay text read “at 1 uM” for “at 0.5 uM”; summary of the method: as §1
compound,measurement,setting,value
O=C1C=CN(C(=O)/C=C/c2ccccc2)CC1,Activity,[1],50%
COc1cc(CCC(=O)N2C=CC(=O)CC2)cc(OC)c1OC,Activity,[1],inactive
COc1cc(/C=C/C(=O)N2CCCCC2)cc(OC)c1O,Activity,[2],inactive
same,Activity,[3],inactive
same,Activity,[4],inactive
same,Activity,[5],inactive
same,Activity,[6],inactive
COc1cc(/C=C/C(=O)N2CCC(=O)CC2)cc(OC)c1O,Activity,[7],60%
same,IC50,[8],6.6 µM
same,Activity,[9],>=15 - 80%
same,Activity,[10],>=15 - 80%
same,Activity,[11],>=15 - 80%
same,Activity,[12],>=15 - 80%
same,Activity,[13],>=15 - 80%
same,Activity,[14],>=15 - 80%
same,Activity,[15],>=15 - 80%
same,Activity,[2],Active
same,Activity,[3],Active
same,Activity,[16],Active
same,Activity,[17],inactive
same,Activity,[18],inactive
same,Activity,[19],20%
COc1cccc2c1C(=O)c1c(O)c3c(c(O)c1C2=O)C[C@@](O)(C(=O)CO)C[C@@H]3O[C@H]1C[C@H](N)[C@H](O)[C@H](C)O1 [DOXORUBICIN],Activity,[20],0.2 - 50%
same,Activity,[21],0.2 - 50%
same,Activity,[22],0.2 - 50%
same,Activity,[23],0.2 - 50%
same,Activity,[24],0.2 - 50%
same,Activity,[25],0.2 - 50%
same,Activity,[26],23.9%
same,Activity,[27],0.2 - 50%
COc1cc(/C=C/C(=O)N2C=CC(=O)CC2)cc(OC)c1OC,Activity,[1],50%
